Source: ChEMBL document CHEMBL1140056, “Design, synthesis, and antitumor activity of new bis-aminomethylnaphthalenes” (2008)
Activity calls are given as the source filed them. No cut-off for these calls is given here.

Experiments:
[1] = Antitumor activity against human NCI60 cells after 48 hrs by SRB assay; type: functional; details: NCI60, 48 h; for TGI: read-out: pTGI (converted)
How it was run: (§1)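 Run at NCI in the 60-line human tumour panel. Five concentrations at 10-fold dilutions starting from 10^-4 M, with continuous exposure for 48 h. Growth was read by sulforhodamine B protein staining. GI50 (+50% growth), TGI (0% growth) and LC50 were interpolated from the curves, and MG-MID is the arithmetic mean across all tested lines.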

[2] = Antitumor activity against human HL60(TB) cells after 48 hrs by SRB assay; type: functional, HL-60(TB); details: HL-60, 48 h
How it was run: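 NCI 60-cell-line primary screen: five concentrations at 10-fold dilutions starting from 10^-4 M. Cells exposed to drug continuously for 48 h. Growth estimated by sulforhodamine B protein assay. GI50 is the interpolated molar concentration giving +50% growth, TGI the concentration giving 0% growth, and LC50 the concentration giving 50% net cell death.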

[3] = system: K562; assay: Antitumor activity against human K562 cells after 48 hrs by SRB assay; type: functional; details: K562, 48 h; how it was run: as §1
[4] = system: MOLT-4; assay: Antitumor activity against human MOLT4 cells after 48 hrs by SRB assay; type: functional; details: MOLT-4, 48 h; how it was run: as §1
[5] = system: RPMI-8226; assay: Antitumor activity against human RPMI8226 cells after 48 hrs by SRB assay; type: functional; details: RPMI-8226, 48 h; how it was run: as §1
[6] = system: SR; assay: Antitumor activity against human SR cells after 48 hrs by SRB assay; type: functional; how it was run: as §1
[7] = system: COLO 205; assay: Antitumor activity against human COLO205 cells after 48 hrs by SRB assay; type: functional; details: COLO 205, 48 h; how it was run: as §1
[8] = system: HCT-116; assay: Antitumor activity against human HCT116 cells after 48 hrs by SRB assay; type: functional; details: HCT-116, 48 h; how it was run: as §1
[9] = system: HT-29; assay: Antitumor activity against human HT29 cells after 48 hrs by SRB assay; type: functional; details: HT-29, 48 h; how it was run: as §1
[10] = system: KM12; assay: Antitumor activity against human KM12 cells after 48 hrs by SRB assay; type: functional; details: KM12, 48 h; how it was run: as §1
[11] = system: SW-620; assay: Antitumor activity against human SW620 cells after 48 hrs by SRB assay; type: functional; details: SW-620, 48 h; how it was run: as §1
[12] = system: LOX IMVI; assay: Antitumor activity against human LOXIMVI cells after 48 hrs by SRB assay; type: functional; how it was run: as §1
[13] = system: Malme-3M; assay: Antitumor activity against human MALME3M cells after 48 hrs by SRB assay; type: functional; how it was run: as §1
[14] = system: M14; assay: Antitumor activity against human M14 cells after 48 hrs by SRB assay; type: functional; details: M14, 48 h; how it was run: as §1
[15] = system: SK-MEL-2; assay: Antitumor activity against human SK-MEL-2 cells after 48 hrs by SRB assay; type: functional; details: SK-MEL-2, 48 h; how it was run: as §1
[16] = system: SK-MEL-28; assay: Antitumor activity against human SK-MEL-28 cells after 48 hrs by SRB assay; type: functional; details: SK-MEL-28, 48 h; how it was run: as §1
[17] = system: SK-MEL-5; assay: Antitumor activity against human SK-MEL-5 cells after 48 hrs by SRB assay; type: functional; details: SK-MEL-5, 48 h; how it was run: as §1
[18] = system: UACC-257; assay: Antitumor activity against human UACC257 cells after 48 hrs by SRB assay; type: functional; details: UACC-257, 48 h; how it was run: as §1
[19] = system: UACC-62; assay: Antitumor activity against human UACC62 cells after 48 hrs by SRB assay; type: functional; details: UACC-62, 48 h; how it was run: as §1
[20] = system: MCF7; assay: Antitumor activity against human MCF7 cells after 48 hrs by SRB assay; type: functional; details: MCF7, 48 h; how it was run: as §1
[21] = Antitumor activity against human MCF7/ADR-RES cells after 48 hrs by SRB assay; type: functional; details: NCI/ADR-RES; how it was run: as §1
[22] = system: MDA-MB-231; assay: Antitumor activity against human MDA-MB-231 cells after 48 hrs by SRB assay; type: functional; details: MDA-MB-231, 48 h; how it was run: as §1
[23] = system: Hs-578T; assay: Antitumor activity against human HS578T cells after 48 hrs by SRB assay; type: functional; how it was run: as §1
[24] = system: MDA-MB-435; assay: Antitumor activity against human MDA-MB-435 cells after 48 hrs by SRB assay; type: functional; details: MDA-MB-435, 48 h; how it was run: as §1
[25] = system: MDA-N; assay: Antitumor activity against human MDA-N cells after 48 hrs by SRB assay; type: functional; how it was run: as §1
[26] = system: T47D; assay: Antitumor activity against human T47D cells after 48 hrs by SRB assay; type: functional; how it was run: as §1
[27] = system: Tru-Pr1; assay: Effect on cell cycle in human […] cells at 10 uM after 48 hrs by FACS analysis; type: functional, cell-based
How it was run: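 TSU-Pr1 prostate carcinoma cells (5×10^5) in exponential growth were treated for 48 h. They were then centrifuged, fixed in ice-cold 70% ethanol, treated with lysis buffer containing RNase, and stained with propidium iodide. DNA content and cell-cycle phases were read by flow cytometry.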

Structure (SMILES): COc1ccc2cc(CNCCCCCCCCNCc3ccc4cc(OC)ccc4c3)ccc2c1
- GI50 [1]: 1150 nM
- LC50 [1]: 6310 nM
- TGI [1]: 2400 nM

Structure (SMILES): COc1ccc2cc(CNCCCCCCNCc3ccc4cc(OC)ccc4c3)ccc2c1
- GI50 [1]: 603 nM
- LC50 [1]: 4070 nM
- TGI [1]: 1740 nM

Structure (SMILES): COc1cc(NS(C)(=O)=O)ccc1Nc1c2ccccc2nc2ccccc12 [AMSACRINE]
- GI50 [1]: 229 nM
- TGI [1]: 3390 nM

Structure (SMILES): c1ccc2c(CNCCCCCCNCc3cccc4ccccc34)cccc2c1
- GI50 [1]: 5370 nM
- LC50 [1]: 29500 nM
- TGI [1]: 12300 nM

Structure (SMILES): COc1ccc2cc(CN3CCC(C4CCN(Cc5ccc6cc(OC)ccc6c5)CC4)CC3)ccc2c1
- GI50 [1]: 2950 nM
- TGI [1]: 9770 nM
- GI50 [2]: 2630 nM
- GI50 [3]: 501 nM
- GI50 [4]: 2190 nM
- GI50 [5]: 1740 nM
- GI50 [6]: 1230 nM
- GI50 [7]: 1620 nM
- GI50 [8]: 3470 nM
- GI50 [9]: 3390 nM
- GI50 [10]: 3240 nM
- GI50 [11]: 3160 nM
- GI50 [12]: 2820 nM
- GI50 [13]: 2290 nM
- GI50 [14]: 2450 nM
- GI50 [15]: 6460 nM
- GI50 [16]: 2630 nM
- GI50 [17]: 1480 nM
- GI50 [18]: 2040 nM
- GI50 [19]: 1910 nM
- GI50 [20]: 5250 nM
- GI50 [21]: 13200 nM
- GI50 [22]: 3310 nM
- GI50 [23]: 10700 nM
- GI50 [24]: 1910 nM
- GI50 [25]: 1700 nM
- GI50 [26]: 1780 nM
- Activity [27]: inactive

Structure (SMILES): COc1ccc2cc(CNCCCCCCCCCCCCNCc3ccc4cc(OC)ccc4c3)ccc2c1
- GI50 [1]: 15500 nM
- LC50 [1]: 55000 nM
- TGI [1]: 29500 nM

Structure (SMILES): c1ccc2c(CN3CCC(C4CCN(Cc5cccc6ccccc56)CC4)CC3)cccc2c1
- GI50 [1]: 1950 nM
- LC50 [1]: 9550 nM
- TGI [1]: 4270 nM

Structure (SMILES): c1ccc2c(CNCCCCCCCCCCCCNCc3cccc4ccccc34)cccc2c1
- GI50 [1]: 2190 nM
- TGI [1]: 4370 nM

Structure (SMILES): COc1ccc2cc(CNCCCN3CCN(CCCNCc4ccc5cc(OC)ccc5c4)CC3)ccc2c1
- GI50 [1]: 1100 nM
- LC50 [1]: 5620 nM
- TGI [1]: 2450 nM

Structure (SMILES): c1ccc2c(CNCCCN3CCN(CCCNCc4cccc5ccccc45)CC3)cccc2c1
- GI50 [1]: 6610 nM
- LC50 [1]: 43700 nM
- TGI [1]: 19500 nM

Structure (SMILES): c1ccc2c(CNCCCCCCCCNCc3cccc4ccccc34)cccc2c1
- GI50 [1]: 2400 nM
- TGI [1]: 5250 nM

Structure (SMILES): COc1ccc2cc(CNCCOCCOCCNCc3ccc4cc(OC)ccc4c3)ccc2c1
- GI50 [1]: 724 nM
- LC50 [1]: 5250 nM
- TGI [1]: 1910 nM

Structure (SMILES): O=C1c2c(O)ccc(O)c2C(=O)c2c(NCCNCCO)ccc(NCCNCCO)c21 [MITOXANTRONE]
- GI50 [1]: 47.9 nM
- TGI [1]: 692 nM

Structure (SMILES): c1ccc2cc(CNCCOCCOCCNCc3ccc4ccccc4c3)ccc2c1
- GI50 [1]: 1700 nM
- LC50 [1]: 10000 nM
- TGI [1]: 3720 nM

Structure (SMILES): c1ccc2cc(CN3CCC(C4CCN(Cc5ccc6ccccc6c5)CC4)CC3)ccc2c1
- GI50 [1]: 2880 nM
- LC50 [1]: 25100 nM
- TGI [1]: 8320 nM
